According to ChEMBL document CHEMBL1137539, “Synthesis and in vitro evaluation of 5-arylidene-3-hydroxyalkyl-2-phenylimino-4-thiazolidinones with antidegenerative activity on human chondrocyte cultures” (Bioorg Med Chem, 2007):
Activity calls are given as the source filed them. No cut-off for these calls is given here.

How the values were obtained:
Homo sapiens [1] = species: Homo sapiens; experiment: Inhibition of IL1-beta induced nitrite production in human articular chondrocytes at 10 ug/ml after 120 hrs; format: functional, cell-based
Homo sapiens [2] = species: Homo sapiens; experiment: Inhibition of IL1-beta induced PGE2 production in human articular chondrocytes at 10 ug/ml to 100 ug/ml; format: functional, cell-based
Summary of the method: (§1)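 Human articular chondrocytes came from cartilage taken at femoral neck fracture surgery and were isolated by enzymatic digestion. After 24 h in culture they were exposed to compound (10, 50, 100 µg/mL) with IL-1β (10 ng/mL). Supernatant was collected at 120 h and PGE2 was quantified by enzyme immunoassay (detection limit 1 pg/mL). Values are means with SEM.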

Homo sapiens [3] = species: Homo sapiens; experiment: Inhibition of IL1-beta induced glycosaminoglycans depletion in human articular chondrocytes 10 ug/ml to 100 ug/ml; format: functional, cell-based
Summary of the method: (§2)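 Cartilage from femoral neck fracture patients was digested enzymatically to give chondrocytes. After 24 h the cells received compound at 10, 50 and 100 µg/mL together with IL-1β at 10 ng/mL. Total GAGs released into the medium were measured at 120 h and expressed as µg/mL, mean with SEM.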

Homo sapiens [4] = species: Homo sapiens; experiment: Inhibition of IL1-beta induced nitrite production in human articular chondrocytes at 100 ug/ml after 120 hrs; format: functional, cell-based
Homo sapiens [5] = species: Homo sapiens; experiment: Inhibition of IL1-beta induced nitrite production in human articular chondrocytes at 50 ug/ml after 120 hrs; format: functional, cell-based
[6] = Toxicity in human articular chondrocytes assessed as reduction of tetrazolium salt metabolism after 120 hrs by MTT assay; format: cell-based
Summary of the method: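 Enzymatically isolated human articular chondrocytes were treated with compound (10, 50, 100 µg/mL) plus IL-1β (10 ng/mL). Viability was measured at 120 h by MTT cleavage by mitochondrial dehydrogenases and read as absorbance, mean with SEM.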

Homo sapiens [7] = species: Homo sapiens; experiment: Inhibition of IL1-beta induced MMP3 secretion in human articular chondrocytes at 10 ug/ml to 100 ug/ml; format: functional, cell-based
Summary of the method: (§3)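 Chondrocytes were isolated from human articular cartilage taken at femoral neck fracture surgery, by sequential hyaluronidase, pronase and collagenase digestion, then cultured. After 24 h they were treated with test compound (10, 50 and 100 µg/mL) plus IL-1β (10 ng/mL). Supernatants were collected at 120 h and MMP-3 was measured by ELISA (detection limit 1 ng/mL). Values are means with SEM.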

[8] = Inhibition of IL1-beta induced MMP3 secretion in human articular chondrocytes at 100 ug/ml; format: functional; summary of the method: as §3
[9] = Inhibition of IL1-beta induced PGE2 production in human articular chondrocytes at 100 ug/ml; format: functional; summary of the method: as §1
[10] = Inhibition of IL1-beta induced glycosaminoglycans depletion in human articular chondrocytes at 100 ug/ml; format: functional; summary of the method: as §2

Row | SMILES | Activity (Homo sapiens [1]) | Activity (Homo sapiens [2]) | Activity (Homo sapiens [3]) | Activity (Homo sapiens [4]) | Activity (Homo sapiens [5]) | Activity [6] | Activity (Homo sapiens [7]) | Activity [8] | Activity [9] | Activity [10]
1 | COc1ccc(/C=C2\S/C(=N\c3ccccc3)N(CCCO)C2=O)cc1 | Active | Active | Active | Active | Active | Non-toxic | Active | – | – | –
2 | COc1ccc(/C=C2\S/C(=N\c3ccccc3)N(CCO)C2=O)cc1 | Active | Active | Active | Active | Active | Non-toxic | – | – | – | –
3 | COc1ccc2c(c1)c(CC(=O)O)c(C)n2C(=O)c1ccc(Cl)cc1 [INDOMETHACIN] | – | – | – | – | – | – | – | 62.64 ng/mL | – | –
4 | CS(=O)(=O)c1ccc(/C=C2\S/C(=N\c3ccccc3)N(CCCO)C2=O)cc1 | Active | – | Active | Active | Active | Non-toxic | – | – | 53.22 ng/mL | –
5 | CCCN1C(=O)/C(=C/c2cccc(OC)c2)S/C1=N\c1ccccc1 | Active | Active | – | Active | Active | – | – | – | – | –
6 | O=C1/C(=C/c2ccc(Cl)cc2)S/C(=N\c2ccccc2)N1CCCO | Active | Active | Active | Active | Active | Non-toxic | – | – | – | –
7 | COc1cccc(/C=C2\S/C(=N\c3ccccc3)N(CCCO)C2=O)c1 | Active | Active | Active | Active | Active | Non-toxic | – | – | – | –
8 | CSc1ccc(/C=C2\S/C(=N\c3ccccc3)N(CCCO)C2=O)cc1 | Active | Active | Active | Active | Active | Non-toxic | – | – | – | –
9 | COc1cccc(/C=C2\S/C(=N\c3ccccc3)N(CCO)C2=O)c1 | Active | Active | Active | Active | Active | Non-toxic | – | – | – | –
10 | O=C1/C(=C/c2ccc(Cl)cc2)S/C(=N\c2ccccc2)N1CCO | Active | Active | Active | Active | Active | Non-toxic | – | – | – | –
11 | CS(=O)(=O)c1ccc(/C=C2\S/C(=N\c3ccccc3)N(CCO)C2=O)cc1 | Active | Active | Active | Active | Active | Non-toxic | – | – | – | –
12 | CSc1ccc(/C=C2\S/C(=N\c3ccccc3)N(CCO)C2=O)cc1 | Active | Active | – | Active | Active | Non-toxic | – | – | – | 339000 ng/mL
